Results on 20 compounds are retold here after ChEMBL document CHEMBL3272173, “Synthesis and biological activity of peptide antagonists of luliberin (luteinizing hormone-releasing hormone)” (J Med Chem, 1979).

“And” between values parts separate entries of the source, which are not always exact repeats. Identical values can stand only once. Numbered stars: 1 amine (or outer) side, 2 acyl side, 3 side chain; on linkers, the order of the positions; unused ones are H or OH. Peptide text beside a SMILES is read from it. * marks the point of attachment. NHcHex = C1CCC(N*)CC1; CO = O=C([*:1])[*:2]

Assay [1] deals with T1, Gonadotropin-releasing hormone receptor (Rattus norvegicus) (UniProt P30969).
T1 sequence (whole entry): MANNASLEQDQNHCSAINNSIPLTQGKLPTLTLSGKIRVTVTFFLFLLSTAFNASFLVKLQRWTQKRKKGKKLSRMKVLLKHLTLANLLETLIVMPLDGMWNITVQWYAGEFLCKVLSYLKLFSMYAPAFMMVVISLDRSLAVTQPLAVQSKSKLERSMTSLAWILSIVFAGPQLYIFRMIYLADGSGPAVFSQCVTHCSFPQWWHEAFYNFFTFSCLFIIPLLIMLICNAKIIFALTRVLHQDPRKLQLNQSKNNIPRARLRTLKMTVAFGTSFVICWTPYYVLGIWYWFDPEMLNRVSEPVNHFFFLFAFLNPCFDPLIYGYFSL
In words: In vitro antagonist activity at GNRHR in CD rat anterior pituitary gland assessed as inhibition of LH-RH-stimulated LH release at compound to LH-RH molar ratio of 200 after 4 hrs by radioimmunoassay. To be noted: concentration not given here. The method, boiled down: (§1)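 Anterior pituitaries from diestrus CD rats (200-250 g) were dissociated enzymatically (collagenase, hyaluronidase, then Viokase). Cells were cultured 4 days at 1.67 × 10^5 cells/mL in DME with 10% horse serum and 2.5% fetal calf serum, then washed serum-free. Duplicate cultures received LH-RH (2-5 × 10^-10 M) with a single analogue concentration in serum-free DME for 4 h at 37 °C. LH in the medium was measured by RIA and reported as % inhibition of LH-RH-stimulated release.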

The target of assay [2] is T1, Gonadotropin-releasing hormone receptor (Rattus norvegicus). In words: In vitro antagonist activity at GNRHR in CD rat anterior pituitary gland assessed as ratio of molar concentration of compound to LH-RH for inhibition of LH-RH-stimulated LH release after 4 hrs by radioimmunoassay. The essentials: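 Monolayers were cultured 4 days from dissociated anterior pituitary cells of diestrus CD rats. They were exposed in duplicate to LH-RH (2-5 × 10^-10 M) plus multiple analogue concentrations in serum-free DME for 4 h at 37 °C. LH in the medium was measured by radioimmunoassay. The ED50 molar ratio is the analogue:LH-RH molar ratio giving 50% inhibition of LH-RH-stimulated LH release.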

Assay [3] has the same target. Kind of assay: In vitro antagonist activity at GNRHR in CD rat anterior pituitary gland assessed as inhibition of LH-RH-stimulated LH release at compound to LH-RH molar ratio of 1000 after 4 hrs by radioimmunoassay. Conditions: concentration not given here. The method, boiled down:
as §1

Assay [4] relates to Rattus norvegicus. In words: Antiovulatory activity in CD rat assessed as blockade of ovulation at 1 mg, sc administered as six doses at 1200, 1230, 1300, 1350, 1400 and 1450 hrs during proestrus stage measured during estrus stage by dissecting microscopic analysis. It is filed as functional. The essentials: (§2)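 Cycling Charles River CD rats were given six subcutaneous injections of analogue in 0.1 mL propylene glycol on the afternoon of proestrus, and controls received vehicle alone. Rats were killed the next morning (estrus). Ovulating animals were scored and ova in the oviducts were counted under a dissecting microscope.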

Assay [5] has as its system Rattus norvegicus. Kind of assay: Antiovulatory activity in sc dosed CD rat assessed as blockade of ovulation administered as six doses at 1200, 1230, 1300, 1350, 1400 and 1450 hrs during proestrus stage measured during estrus stage by dissecting microscopic analysis. In kind it is functional. The method, boiled down:
as §2

For orientation: inhibition means the share of the control response that was lost under treatment.

Regarding `CC(C)C[C@H](NC(=O)[C@@H](Cc1ccccc1)NC(=O)[C@H](Cc1ccc(O)cc1)NC(=O)[C@H](CO)NC(=O)[C@H](Cc1c[nH]c2ccccc12)NC(=O)[C@H](CCC(N)=O)NC(=O)OCc1ccccc1)C(=O)N[C@@H](CCCNC(=N)N)C(=O)N1CCC[C@H]1C(=O)NCC(N)=O`, in assay [1], the inhibition is 83% and 93%. Further, in assay [2], the ED50 was found to be 22 molar ratio.
Take `CC(C)C[C@H](NC(=O)CNC(=O)[C@H](Cc1ccc(O)cc1)NC(=O)[C@H](CO)NC(=O)[C@H](Cc1c[nH]c2ccccc12)NC(=O)NC1CCCCC1)C(=O)N[C@@H](CCCNC(=N)N)C(=O)N1CCC[C@H]1C(=O)NCC(N)=O` ({NHcHex-CO}-WSYGLRPG-NH2): in assay [3], the inhibition worked out at 19%.
Turning to `CC(C)C[C@H](NC(=O)CNC(=O)[C@H](Cc1ccc(O)cc1)NC(=O)[C@H](CO)NC(=O)[C@H](Cc1c[nH]c2ccccc12)NC(=O)[C@H](CCC(N)=O)NC=O)C(=O)N[C@@H](CCCNC(=N)N)C(=O)N1CCC[C@H]1C(=O)NCC(N)=O` (HELM PEPTIDE1{[O=C[*:2]].Q.W.S.Y.G.L.R.P.G.[am]}$$$$V2.0), the inhibition in assay [3] came to 0%.
With `CC(C)C[C@H](NC(=O)CNC(=O)[C@H](Cc1ccc(O)cc1)NC(=O)[C@H](CO)NC(=O)[C@H](Cc1c[nH]c2ccccc12)NC(=O)[C@H](CCC(N)=O)NC(=O)OC(C)(C)C)C(=O)N[C@@H](CCCNC(=N)N)C(=O)N1CCC[C@H]1C(=O)NCC(N)=O` (HELM PEPTIDE1{[CC(C)(C)OC(=O)[*:2]].Q.W.S.Y.G.L.R.P.G.[am]}$$$$V2.0), the inhibition in assay [3] turned out to be 15%.
Take `CC(=O)O.CCNC(=O)[C@@H]1CCCN1C(=O)[C@H](CCCNC(=N)N)NC(=O)[C@H](CC(C)C)NC(=O)[C@@H](Cc1ccc(OC)cc1)NC(=O)[C@H](Cc1ccc(O)cc1)NC(=O)[C@H](CO)NC(=O)[C@H](Cc1c[nH]c2ccccc12)NC(=O)[C@H](COCc1ccccc1)NS(C)(=O)=O`: the inhibition in assay [1] was determined as 75%. The “inhibition (INH)” value in assay [4] stood at 0%. In addition, the ED50 in assay [5] is >1 mg.
On to `CC(C)C[C@H](NC(=O)CNC(=O)[C@H](Cc1ccc(O)cc1)NC(=O)[C@H](CO)NC(=O)[C@H](Cc1c[nH]c2ccccc12)NC(=O)[C@H](Cc1ccc(O)cc1)NC(=O)OCc1ccccc1)C(=O)N[C@@H](CCCNC(=N)N)C(=O)N1CCC[C@H]1C(=O)NCC(N)=O` (HELM PEPTIDE1{[O=C(OCc1ccccc1)[*:2]].Y.W.S.Y.G.L.R.P.G.[am]}$$$$V2.0), for which the inhibition in assay [3] was determined as 16%.
Still for that read-out and setting: to `CC(C)C[C@H](NC(=O)CNC(=O)[C@H](Cc1ccc(O)cc1)NC(=O)[C@H](CO)NC(=O)[C@H](Cc1c[nH]c2ccccc12)NC(=O)[C@H](CC(N)=O)NC(=O)OCc1ccccc1)C(=O)N[C@@H](CCCNC(=N)N)C(=O)N1CCC[C@H]1C(=O)NCC(N)=O` (HELM PEPTIDE1{[O=C(OCc1ccccc1)[*:2]].N.W.S.Y.G.L.R.P.G.[am]}$$$$V2.0) belongs 35%.
`CC(C)C[C@H](NC(=O)[C@@H](Cc1ccc(O)cc1)NC(=O)[C@H](Cc1ccc(O)cc1)NC(=O)[C@H](CO)NC(=O)[C@H](Cc1c[nH]c2ccccc12)NC(=O)[C@@H](Cc1ccccc1)NC(=O)OCc1ccccc1)C(=O)N[C@@H](CCCNC(=N)N)C(=O)N1CCC[C@H]1C(=O)NCC(N)=O.Cl`: in assay [1], the inhibition stood at 83%. For the same compound, the “inhibition (INH)” value in assay [4] is on record as 0%. Besides, the ED50 in assay [5] is given as >1 mg.
For the compound `CC(C)C[C@H](NC(=O)CNC(=O)[C@H](Cc1ccc(O)cc1)NC(=O)[C@H](CO)NC(=O)[C@H](Cc1c[nH]c2ccccc12)NC(=O)[C@@H](NC(=O)OCc1ccccc1)C(C)C)C(=O)N[C@@H](CCCNC(=N)N)C(=O)N1CCC[C@H]1C(=O)NCC(N)=O` (HELM PEPTIDE1{[O=C(OCc1ccccc1)[*:2]].V.W.S.Y.G.L.R.P.G.[am]}$$$$V2.0), the inhibition in assay [3] was determined as 48%.
In the case of `CC(=O)O.CC(C)C[C@H](NC(=O)[C@@H](Cc1ccccc1)NC(=O)[C@H](Cc1ccc(O)cc1)NC(=O)[C@H](CO)NC(=O)[C@H](Cc1c[nH]c2ccccc12)NC(=O)[C@H](CCC(N)=O)NC(=O)OCc1ccccc1)C(=O)N[C@@H](CCCNC(=N)N)C(=O)N1CCC[C@H]1C(=O)NCC(N)=O`, the “inhibition (INH)” value in assay [4] is recorded as 20%. The ED50 in assay [5] is on record as >3 mg.
`CC[C@H](C)[C@H](NC(=O)OCc1ccccc1)C(=O)N[C@@H](Cc1c[nH]c2ccccc12)C(=O)N[C@@H](CO)C(=O)N[C@@H](Cc1ccc(O)cc1)C(=O)NCC(=O)N[C@@H](CC(C)C)C(=O)N[C@@H](CCCNC(=N)N)C(=O)N1CCC[C@H]1C(=O)NCC(N)=O.Cl` (HELM PEPTIDE1{[O=C(OCc1ccccc1)[*:2]].I.W.S.Y.G.L.R.P.G.[am]}$$$$V2.0): the inhibition in assay [3] is 70%. In addition, in assay [4], the “inhibition (INH)” value came out at 20%. In addition, the ED50 in assay [5] was >1 mg.
`CCNC(=O)[C@@H]1CCCN1C(=O)[C@H](CCCNC(=N)N)NC(=O)[C@H](CC(C)C)NC(=O)CNC(=O)[C@H](Cc1ccc(O)cc1)NC(=O)[C@H](CO)NC(=O)[C@H](Cc1c[nH]c2ccccc12)NC(=O)[C@H](CC(C)C)NC(=O)OCc1ccccc1.Cl`: in assay [3], the inhibition came out at 81%. Also, in assay [4], the “inhibition (INH)” value is listed as 20%. Also, in assay [5], the ED50 is listed as >1 mg.
Consider `CC(C)C[C@H](NC(=O)[C@@H](Cc1ccccc1)NC(=O)[C@H](Cc1ccc(O)cc1)NC(=O)[C@H](CO)NC(=O)[C@H](Cc1c[nH]c2ccccc12)NC(=O)[C@H](CCC(N)=O)NC(=O)OCc1ccccc1)C(=O)N[C@@H](CCCNC(=N)N)C(=O)N1CCC[C@H]1C(=O)NCC(N)=O.Cl`, for which the ED50 in assay [5] was >1 mg.
Take `CC(C)C[C@H](NC(=O)[C@@H](CO)NC(=O)[C@H](Cc1ccc(O)cc1)NC(=O)[C@H](CO)NC(=O)[C@H](Cc1c[nH]c2ccccc12)NC(=O)[C@H](COCc1ccccc1)NC(=O)OC(C)(C)C)C(=O)N[C@@H](CCCNC(=N)N)C(=O)N1CCC[C@H]1C(=O)NCC(N)=O.Cl`: the inhibition in assay [1] came to 68%. For the same compound, in assay [4], the “inhibition (INH)” value is 0%. Moreover, the ED50 in assay [5] is listed as >1 mg.
On the same counts, the results for `CC(=O)O.CCNC(=O)[C@@H]1CCCN1C(=O)[C@H](CCCNC(=N)N)NC(=O)[C@H](CC(C)C)NC(=O)[C@@H](CO)NC(=O)[C@H](Cc1ccc(O)cc1)NC(=O)[C@H](CO)NC(=O)[C@H](Cc1c[nH]c2ccccc12)NC(=O)[C@H](CCC(N)=O)NC(=O)OCc1ccccc1` are 50%, 0% and >1 mg.
Regarding `CCNC(=O)CNC(=O)[C@@H]1CCCN1C(=O)[C@H](CCCNC(=N)N)NC(=O)[C@H](CC(C)C)NC(=O)CNC(=O)[C@H](Cc1ccc(O)cc1)NC(=O)[C@H](CO)NC(=O)[C@H](Cc1c[nH]c2ccccc12)NC(=O)[C@H](CCC(N)=O)NC(=O)OCc1ccccc1` (HELM PEPTIDE1{[O=C(OCc1ccccc1)[*:2]].Q.W.S.Y.G.L.R.P.G.[CCN[*:1]]}$$$$V2.0), the inhibition in assay [3] was found to be 40%.
On to `CCNC(=O)[C@@H]1CCCN1C(=O)[C@H](CCCNC(=N)N)NC(=O)[C@H](CC(C)C)NC(=O)[C@@H](C)NC(=O)[C@H](Cc1ccc(O)cc1)NC(=O)[C@H](CO)NC(=O)[C@H](Cc1c[nH]c2ccccc12)NC(=O)[C@H](CCC(N)=O)NC(=O)OCc1ccccc1.Cl`, for which the inhibition in assay [3] stood at 100%. In addition, in assay [4], the “inhibition (INH)” value was determined as 20%. Moreover, in assay [5], the ED50 is on record as >3 mg.
On to `CC(C)C[C@H](NC(=O)CNC(=O)[C@H](Cc1ccc(O)cc1)NC(=O)[C@H](CO)NC(=O)[C@H](Cc1c[nH]c2ccccc12)NC(=O)[C@H](CC(C)C)NC(=O)OCc1ccccc1)C(=O)N[C@@H](CCCNC(=N)N)C(=O)N1CCC[C@H]1C(=O)NCC(N)=O.Cl` (HELM PEPTIDE1{[O=C(OCc1ccccc1)[*:2]].L.W.S.Y.G.L.R.P.G.[am]}$$$$V2.0), for which, in assay [3], the inhibition is 95%. The ED50 is 750 molar ratio in assay [2] and >3 mg in assay [5]. Besides, the “inhibition (INH)” value in assay [4] came out at 40%.
Consider `CC(C)C[C@H](NC(=O)CNC(=O)[C@H](Cc1ccc(O)cc1)NC(=O)[C@H](CO)NC(=O)[C@H](Cc1c[nH]c2ccccc12)NC(=O)Cc1ccccc1)C(=O)N[C@@H](CCCNC(=N)N)C(=O)N1CCC[C@H]1C(=O)NCC(N)=O` (HELM PEPTIDE1{[O=C(Cc1ccccc1)[*:2]].W.S.Y.G.L.R.P.G.[am]}$$$$V2.0), for which, in assay [3], the inhibition is 51%.
Consider `CCNC(=O)[C@@H]1CCCN1C(=O)[C@H](CCCNC(=N)N)NC(=O)[C@H](CC(C)C)NC(=O)[C@H](NC(=O)[C@H](Cc1ccc(O)cc1)NC(=O)[C@H](CO)NC(=O)[C@H](Cc1c[nH]c2ccccc12)NC(=O)[C@H](CCC(N)=O)NC(=O)OCc1ccccc1)[C@@H](O)c1ccccc1.Cl`, for which the “inhibition (INH)” value in assay [4] came to 100%. In assay [5], the ED50 was 0.4 mg.
